From PMC5508980 (Molecular nutrition & food research, 2017)

Columns and labels:
[1] = molecular target: recombinant HDAC5 (Homo sapiens, UniProt Q9UQL6); assay: Recombinant HDAC activity assay; format: biochemical; details: 2 h, read-out: % HDAC activity, Class IIa HDACs, 5
[2] = molecular target: T1, recombinant HDAC7 (Homo sapiens, UniProt Q8WUI4); assay: Recombinant HDAC activity assay; format: biochemical; details: 2 h, read-out: % HDAC activity, Class IIa HDACs, 7
T1 sequence (Q8WUI4 1-952): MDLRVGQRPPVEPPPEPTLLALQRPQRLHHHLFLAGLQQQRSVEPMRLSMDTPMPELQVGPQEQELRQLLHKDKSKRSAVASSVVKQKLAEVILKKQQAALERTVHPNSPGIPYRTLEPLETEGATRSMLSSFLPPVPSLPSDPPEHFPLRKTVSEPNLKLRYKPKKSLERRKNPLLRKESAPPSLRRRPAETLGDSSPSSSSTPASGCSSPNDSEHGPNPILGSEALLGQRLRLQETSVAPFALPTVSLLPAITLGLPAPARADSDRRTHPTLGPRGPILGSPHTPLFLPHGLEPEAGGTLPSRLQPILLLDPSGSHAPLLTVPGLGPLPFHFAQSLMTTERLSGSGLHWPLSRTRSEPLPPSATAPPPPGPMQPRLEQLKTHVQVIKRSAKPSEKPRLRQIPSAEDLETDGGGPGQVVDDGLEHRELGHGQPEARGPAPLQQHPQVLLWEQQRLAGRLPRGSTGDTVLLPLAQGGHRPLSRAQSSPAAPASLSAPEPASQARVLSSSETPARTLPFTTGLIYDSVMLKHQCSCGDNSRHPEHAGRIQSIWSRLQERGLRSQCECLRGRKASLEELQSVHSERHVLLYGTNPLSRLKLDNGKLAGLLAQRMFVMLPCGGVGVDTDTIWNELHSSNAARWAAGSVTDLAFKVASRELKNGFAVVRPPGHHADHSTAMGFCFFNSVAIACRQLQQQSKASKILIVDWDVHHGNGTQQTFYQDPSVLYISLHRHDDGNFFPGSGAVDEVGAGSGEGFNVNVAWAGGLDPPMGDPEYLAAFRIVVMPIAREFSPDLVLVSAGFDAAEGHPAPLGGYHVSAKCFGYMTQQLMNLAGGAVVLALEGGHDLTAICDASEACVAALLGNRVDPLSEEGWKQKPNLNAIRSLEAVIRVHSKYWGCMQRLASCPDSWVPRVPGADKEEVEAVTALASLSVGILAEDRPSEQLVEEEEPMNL

[3] = molecular target: recombinant HDAC9 (Homo sapiens, UniProt Q9UKV0); assay: Recombinant HDAC activity assay; format: biochemical; details: 2 h, read-out: % HDAC activity, Class IIa HDACs, 9
[4] = tested on: HDAC activity in bovine cardiac tissue; assay: Natural product library screen with class-selective HDAC substrates; format: biochemical; details: 2 hours treatment
Procedure, shortened: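 The screen covered 131 natural compounds against bovine cardiac tissue lysate at 30 µg protein/well in PBS (pH 7.4 lysis buffer with Triton X-100 and NaCl). Test compound for 2 h, then separate class I, IIa or IIb fluorogenic acyl-lysine-AMC substrates for 2 h at 37 °C. Developer (Triton X-100, 3 µM TSA, 0.75 mg/ml trypsin) for 20 min; fluorescence read at 360/460 nm.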

[5] = tested on: H9c2 cells; assay: Acetyl-H3K9/14 immunoblot of whole cell extract; format: cell-based, rat; details: H9c2 myocytes, 50 µM, 2 hours
Procedure, shortened: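 H9c2 cells were grown in DMEM with 10% FBS and treated at 90% confluence for 2 h with test compound or DMSO, with TSA as positive control. Washed in ice-cold PBS, lysed in PBS pH 7.4 with 0.5% Triton X-100 and 300 mM NaCl plus inhibitors, sonicated and clarified. SDS-PAGE, nitrocellulose, acetyl-H3K9/14 and total H3 antibodies, chemiluminescence; densitometry; ANOVA with Tukey.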

Sequence of recombinant HDAC9 (Q9UKV0 whole entry): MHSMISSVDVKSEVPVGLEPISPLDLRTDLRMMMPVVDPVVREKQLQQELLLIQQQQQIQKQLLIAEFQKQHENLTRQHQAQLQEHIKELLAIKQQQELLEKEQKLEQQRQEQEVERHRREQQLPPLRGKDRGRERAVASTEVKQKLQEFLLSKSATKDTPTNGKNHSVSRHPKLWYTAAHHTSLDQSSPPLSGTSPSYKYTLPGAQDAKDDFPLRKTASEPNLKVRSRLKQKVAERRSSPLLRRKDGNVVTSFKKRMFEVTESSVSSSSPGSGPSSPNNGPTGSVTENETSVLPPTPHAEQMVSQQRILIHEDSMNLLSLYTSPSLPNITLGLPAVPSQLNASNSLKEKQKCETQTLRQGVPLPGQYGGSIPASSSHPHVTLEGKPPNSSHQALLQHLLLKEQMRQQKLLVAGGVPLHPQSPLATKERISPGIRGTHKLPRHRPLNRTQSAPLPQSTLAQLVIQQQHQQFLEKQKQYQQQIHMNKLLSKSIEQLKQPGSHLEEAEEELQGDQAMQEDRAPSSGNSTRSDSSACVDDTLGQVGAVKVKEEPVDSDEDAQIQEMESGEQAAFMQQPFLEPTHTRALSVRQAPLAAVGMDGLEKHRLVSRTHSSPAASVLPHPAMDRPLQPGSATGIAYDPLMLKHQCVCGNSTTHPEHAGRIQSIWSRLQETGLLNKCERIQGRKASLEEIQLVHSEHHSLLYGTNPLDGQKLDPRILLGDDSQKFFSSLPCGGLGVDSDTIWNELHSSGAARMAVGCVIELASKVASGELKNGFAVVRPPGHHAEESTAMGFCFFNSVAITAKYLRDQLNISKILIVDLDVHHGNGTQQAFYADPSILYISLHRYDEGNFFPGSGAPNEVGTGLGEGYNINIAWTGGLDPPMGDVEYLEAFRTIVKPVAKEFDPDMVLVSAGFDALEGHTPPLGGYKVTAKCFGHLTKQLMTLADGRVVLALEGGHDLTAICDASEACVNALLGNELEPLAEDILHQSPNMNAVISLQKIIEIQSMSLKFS
Sequence of recombinant HDAC5 (Q9UQL6 whole entry): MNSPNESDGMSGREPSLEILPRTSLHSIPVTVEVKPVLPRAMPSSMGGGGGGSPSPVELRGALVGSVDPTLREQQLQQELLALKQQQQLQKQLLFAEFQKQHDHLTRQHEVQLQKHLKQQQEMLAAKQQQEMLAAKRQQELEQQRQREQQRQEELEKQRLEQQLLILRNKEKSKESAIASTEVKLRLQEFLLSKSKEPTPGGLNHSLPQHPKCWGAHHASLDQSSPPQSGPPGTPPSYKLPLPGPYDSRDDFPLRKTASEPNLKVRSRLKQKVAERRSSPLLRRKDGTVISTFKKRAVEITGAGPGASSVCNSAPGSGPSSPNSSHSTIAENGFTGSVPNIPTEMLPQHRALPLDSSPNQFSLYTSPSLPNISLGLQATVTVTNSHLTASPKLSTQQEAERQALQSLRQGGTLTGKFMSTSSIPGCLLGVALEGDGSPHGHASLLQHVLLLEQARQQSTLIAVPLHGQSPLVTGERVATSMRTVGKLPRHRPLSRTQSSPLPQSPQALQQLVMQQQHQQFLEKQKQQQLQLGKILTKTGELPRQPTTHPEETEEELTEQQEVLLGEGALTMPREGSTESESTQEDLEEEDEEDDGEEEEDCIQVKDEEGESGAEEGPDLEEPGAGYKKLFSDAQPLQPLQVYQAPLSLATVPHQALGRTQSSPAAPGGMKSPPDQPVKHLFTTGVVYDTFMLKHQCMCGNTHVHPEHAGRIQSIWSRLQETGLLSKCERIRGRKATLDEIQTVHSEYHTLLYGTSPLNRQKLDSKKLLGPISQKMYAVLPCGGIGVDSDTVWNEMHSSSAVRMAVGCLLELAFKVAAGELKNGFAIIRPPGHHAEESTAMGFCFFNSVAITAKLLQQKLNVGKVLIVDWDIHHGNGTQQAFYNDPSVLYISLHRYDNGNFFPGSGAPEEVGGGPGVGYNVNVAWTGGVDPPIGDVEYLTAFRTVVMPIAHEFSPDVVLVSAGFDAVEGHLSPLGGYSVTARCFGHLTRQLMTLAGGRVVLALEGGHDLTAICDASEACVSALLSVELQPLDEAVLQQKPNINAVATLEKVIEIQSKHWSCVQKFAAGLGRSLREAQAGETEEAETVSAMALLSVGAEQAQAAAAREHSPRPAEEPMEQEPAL

remaining activity at 50 µM [1]: 31.4%
remaining activity at 50 µM [2]: 53.1%
remaining activity at 50 µM [3]: 34.7%
Compound: Cc1cc(O)c2c(c1)C(=O)c1cc(O)cc(O)c1C2=O [Emodin]
catalytic HDAC activity across class I, IIa and IIb substrates, effect in words [4]: dose-dependent pan-HDAC inhibition
acetylation of histone 3 on lysine 9/14 (Ac-H3 K9/14) via immunoblot [5]: increased
